Measured values taken from the RNAGym collection of RNA variant scans (doi:10.1126/science.aae0568).
Variants at the floor of the assay were thinned out.

B1: tRNA (parent)
chain: GUUCCGUUGGCGUAAUGGUAACGCGUCUCCCUCCUAAGGAGAAGACUGCGGGUUCGAGUCCCGUACGGAACG

Variants of: B1
Assay: yeast fitness relative to wild type (ratio to wild type); higher = fitter; tRNA-Arg(CCU), competitive growth, 37 C, YPD
Method in brief: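 Amplicons of the tRNA-Arg(CCU) gene were sequenced, 100-nucleotide paired-end, from the start population and from each end population of a pooled yeast competition. The competition, in six parallel replicates, lasted 24 hours in YPD at 37°C. Fitness relative to wild type was calculated from changes in genotype frequencies. Genotypes had to have ≥ 100 starting reads, and estimates < 0.5 were set to 0.5.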

Variant	yeast fitness
G52A G68C	0.744
G52A G68U	0.653
G51A C62G C66U	≤ 0.5
G52C A65C A70G	0.515
G50A G56A C62G A70U	≤ 0.5
G50A C62A G68A	≤ 0.5
G52C C62G	0.646
G52C C62A	0.596
C49U A57C	0.78
G50A U53C C62A A69U	0.517
C49A C66U	0.641
G50A A65U	0.703
G50A C62U G63A	≤ 0.5
G51A A70U	0.935
G50C G58U G68U A69G	0.508
C49U G56C A70C	≤ 0.5
G50U C61A	≤ 0.5
G52A U59A	0.666
C49G C66G	0.647
C49G C66U	0.781
G52A U59A A69C A70C	0.609
G50A G56C	0.635
G50A G56A	1.04
G52C C60U	0.533

Variant	yeast fitness
G52C C60A	0.641
C49U A69U A70G	0.687
C49U C55U G58A	≤ 0.5
G50A U54A	0.705
G50C G51A C62U	≤ 0.5
C49U G67U A69C	0.542
C49G G50A	0.667
C49G G50C	0.613
G51A U59A G67C	≤ 0.5
G52C A70U	0.804
G52A A57U	0.516
G52A A57C	0.789
G50A C55A C66A	0.543
G51C U54A A57C	0.859
C49U G58C	1
G51C A69U	0.624
G51A C55U A65U	≤ 0.5
G52A U54C	0.589
G52A A57U C61G	≤ 0.5
G50C C61U C62U A69U	≤ 0.5
C49A G50A C62U	0.637
C49U U54C C66G	≤ 0.5
C49U A70U	1
G52A G58A	0.69

Variant	yeast fitness
G51A G63A	0.739
G51A G63C	0.693
G52A G67U	0.619
G52A G67C	0.796
C49G A65U	0.748
C49G A65G	0.957
C49U U59G	0.904
C49U U59A	0.852
G50C U53C U54A	≤ 0.5
C49A G56C G67A	≤ 0.5
G50C C60A	≤ 0.5
G50A A70G	1.06
G50A A70U	0.805
G50A C66U A69C	0.531
G50C G52C	0.562
C49U G68C A69U	0.569
C49U A65G	0.942
C49U G67A A69U	≤ 0.5
C49G G52A A69U	0.542
G51C G56A C62G C66A A70G	≤ 0.5
C49A A65U	0.962
C49A A65G	0.625
C49U C62U	0.869
C49U C62A	0.787

Variant	yeast fitness
C49G C62U	0.79
C49U G63C G67C	0.53
G52C A69U A70U	≤ 0.5
G50C C55A C60A	≤ 0.5
G50A G51U	0.664
G50A G51C	0.585
C49G U53C C55A G63A	≤ 0.5
G51A U53G G68A	≤ 0.5
C49G G52A	0.898
G50A C55A	0.702
G51C C62G G68A	0.715
G50U A65G A70C	0.59
G51A C55U	0.633
C49G U54A G68U A69U	0.566
G50C C62U	0.963
G50C C62G	0.965
C49A A57C	0.573
C49A A57G	0.835
G51C C62U	0.668
G51C C62G	0.528
G51A U53C	0.745
G52A A70C	0.675
C49A G67A	0.579
G52A C61A A69U	≤ 0.5

Variant	yeast fitness
C49A A57U A70C	0.518
G51A A69U	0.738
G52A G56C A65U	≤ 0.5
C49U	0.995
C49A	0.759
C49G	0.99
C49G C60U A65C	≤ 0.5
G52C A57C G63C	0.519
G51A G52A	0.571
G51A C55U G58A	0.606
C49U G56A	1.03
C49U G56C	0.58
C49U G56U	0.677
C49G A57U C61G	0.516
G51A C61U	1.11
G51A C61G	0.588
G51A C61A	0.536
C49U C61G	0.689
C49A U53A U59C C61A	≤ 0.5
G52A G58A A65G	0.684
G51C C61G	1.04
G51C U64C	0.941
G50C G58C	0.722
C49G A57U G63A G67A	≤ 0.5

Variant	yeast fitness
G51C	0.612
G51A	0.917
G51U	0.843
C49U U59A C61A	≤ 0.5
C49U A65U A70U	0.657
G52A C62U G63A	≤ 0.5
C49U C66A	0.815
C49U C66G	0.752
C49U C66U	0.968
G50A A69U	1
G52C C55A	≤ 0.5
G52C C55G	0.843
C49U C62U A69U	0.948
G51A A57G	0.819
G51C G63A	0.611
C49G G63A C66U	0.524
G52C A57U	0.514
G48C U64A	0.946
G48C U64C	1.08
G52C	0.635
G52A	0.696
C49G G68C	0.704
C49G G68A	0.953
C49U G51C C55A	0.618

Variant	yeast fitness
G52A G63A G67A	0.553
G50A U59C	0.863
G50A U59G	0.846
C49A G63U U64C	≤ 0.5
G51A G52C C61U	0.536
C49G C60G	0.64
C49G C60A	0.696
G50C C66U	0.596
G50C C66A	0.657
C49A G51C	0.589
G51A U59A C61U G67A	≤ 0.5
G51U U53A	0.657
C49G G56A	0.838
G51C G67U	0.504
G51C G67A	0.572
C49A G56A	0.831
G50C U53A A57U A65U	0.57
G50C G51C G56A	0.602
G51C U59C	0.523
G51A C61U C66G	≤ 0.5
G50C U54C A57G	≤ 0.5
C49G G67C	0.84
G52A C66U	0.706
G52A C66A	0.649

Variant	yeast fitness
G48U	1.03
G51A C55G G68C	≤ 0.5
C49A C62U A65G	≤ 0.5
G52A C60G	≤ 0.5
G52A C60A	0.696
G51C G52C U59A	0.614
G51C A70U	0.662
C49U U53C	0.691
C49A G68A	0.64
C49A G68U	0.723
C49A G68C	0.578
C49U A69C	1.01
C49G G50A U59G	≤ 0.5
G50A G68C	0.635
G52A C61U	0.886
C49G U54G A69U	≤ 0.5
C49U G51C U64C G68A	≤ 0.5
G50A C61G	0.737
C49U G51A A69C	0.61
G52A A69U	0.853
G50C C61G A70C	≤ 0.5
C49G A57C	0.656
C49G A57G	0.719
C49G A57U	0.792

Variant	yeast fitness
G50C A65C	0.602
G48C U64C G67C	≤ 0.5
C49G G50A A57C	≤ 0.5
C49U G51C G68A	≤ 0.5
G52C C66U	0.547
C49G A57G C61U	0.584
C49G C55U	0.692
C49G C61U	0.719
C49G C61A	0.808
C49A C61U A65G	0.568
C49U C55A C66U	0.514
G50C U59C	0.721
G50C U53C C55U	0.528
G51C C66A	≤ 0.5
G51C C66U	0.565
C49G C66A G67U	≤ 0.5
G51C A65U	0.597
G51C A65C	0.71
C49U A57U G67C	≤ 0.5
G52A C55G	0.561
G52A C55U	0.561
G52A C55A	0.581
G52C C61G	≤ 0.5
G50C G51A C55U	0.549

Variant	yeast fitness
G52A G58C A70G	≤ 0.5
C49U C55A C62U	0.699
C49G U53A	0.627
G50C A57U C61A	≤ 0.5
G52A A57G G58A A70U	≤ 0.5
C49A C60G A70U	≤ 0.5
C49G U54A	0.637
C49G U54G	0.625
G51C C55U	≤ 0.5
G50U U59G	0.796
C49U C62U G67A	0.573
G51A G68C	0.671
G50U A69U	1.02
G51A C66U	0.82
G51A C66A	0.555
G52A G56U A70U	≤ 0.5
C49U C55U C61U	0.559
G50C G58A C66U	0.538
G50A G52U G67C	≤ 0.5
C49A U64C	0.86
G51A A57C U59C	≤ 0.5
C49U C60G	0.609
C49U C60A	0.668
C49A C62G	0.576

Variant	yeast fitness
C49G G56A A65C	0.543
G51C A57G C61U A65C	≤ 0.5
G51C C62U A70U	≤ 0.5
G51U A57G	0.642
C49A G50A	0.672
C49A G50U	0.694
G52A A57C A70G	0.524
G51A A57C C66U	0.59
C49G G63A	0.86
C49G G63C	0.967
G50A C66U	0.783
G50A C66A	0.516
C49A A70U	0.714
G52A U59A A69C	0.571
G51A C62U	0.763
G51A C62A	0.561
G51A C62G	0.621
C49U U59A A65U	≤ 0.5
C49U U53A C66U A70U	≤ 0.5
C49U G68C	0.801
G51A A57G A65G C66U	≤ 0.5
G51A A65G	0.852
G51A A65U	0.66
G51A A65C	0.75

Variant	yeast fitness
C49U U64A	0.753
C49U U64C	0.921
G51A U59A C62G	≤ 0.5
C49U G67A	0.879
G50A C62A C66G	≤ 0.5
G50C G63A	0.773
G52C A65U	0.614
G52C A65G	0.613
G52C A65C	0.907
G51A C61A C66A	≤ 0.5
C49G U59C	0.761
C49G U59A	0.785
G51U C61U	0.747
G50C U54C C62G	0.622
G51C G58A	0.789
G50C A57U	0.63
G51C U54C C66U	≤ 0.5
G50U G67A	0.821
G51A U59A	0.696
C49G C60U A69G	≤ 0.5
G50A G56C G63A	0.561
G51C A57G	0.52
G51C A57U	0.691
G51C A57C	0.551

Variant	yeast fitness
G52A C55G A69U	≤ 0.5
G50C U64C	0.967
G50A	1
G50C	0.844
G50U	0.961
G50A C62G	1.03
G50A C62U	1
G51A G67A	0.872
G51A G67U	0.709
G51A G67C	0.857
G50A C60G U64G	0.521
C49U G52C	0.547
C49A U54G	0.584
C49A U54C	0.674
C49A U54A	0.538
G50C A70U	0.875
G50C A70G	0.681
G51A U53A A69C	≤ 0.5
G52A U64C	0.789
G52A A65G	0.86
G52A A65U	0.631
C49G C66G G67C	0.569
C49U C62G G68C	0.536
C49A C60A A70C	≤ 0.5

Variant	yeast fitness
G50A G56A A69C	0.706
G51C C55G C62A	≤ 0.5
G50U C62U A69C	0.661
G52C A69C	0.687
C49U U54C C55G	0.548
G52A U53A C66U	≤ 0.5
G51C U54A G56C	≤ 0.5
G51C G68C	0.641
C49U G52C A57C G63C	≤ 0.5
G50A G52A	0.688
G51A A69U A70G	0.543
G50A G67A	0.818
G50A G67C	0.743
G48C U59A C66U	0.679
G51C U54C A57G	≤ 0.5
C49U U54C	0.864
C49U U54A	0.736
C49A G50U C62U	≤ 0.5
C49U G51A	0.737
C49U G51C	0.756
G50A C55G C62A	0.654
C49G G56C A70U	0.55
